Experiment [1] can be described thus: inhibitors of TNFa-induced NFkB p65 translocation, primary screen, imaging, HUVEC, MLSMR starter and 10KST1 sets (AID 438;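 active means inhibition above 20% together with a positive visual image hit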;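 further: compound added about 3h40 before a 20 min TNFalpha stimulation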;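 on inhibition: signal is the nuclear over cytoplasmic p65 intensity ratio per well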). To be noted: HUVEC TNFa-induced p65 nuclear translocation; cell count: measured here: nuclei count (cytotoxicity indicator), at 2.08 µM; inhibition: at 2 µM, stronger effect = higher value, 0% TNFa-plus-vehicle, 100% no-TNFa wells.
Experiment [2] in a line: inhibitors of E-selectin induction by TNFa, primary screen, imaging, HUVEC, immunofluorescence, MLSMR starter and 10KST1 sets (AID 487;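 active means visually confirmed hit in the image check and inhibition above 20%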;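 on inhibition: signal is fraction of cell area covered by stained E-selectin grains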;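 on nuclei count: 100% = median nuclei count of all wells on the same plate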). Conditions: HUVEC TNFalpha-induced E-selectin immunofluorescence imaging, at 2 µM; inhibition: stronger effect = higher value; nuclei count: measured here: cell number, toxicity.
The nature of experiment [3]: DUSP6 inhibitors restoring Erk phosphorylation by chemical complementation, primary imaging in DUSP6-transfected HeLa (AID 609).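 On inhibition: phospho-Erk level distribution per well compared with pooled transfected vehicle control wells.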 To be noted: HeLa MKP-3 transfected, phospho-Erk imaging KS statistic, at 10 µM, cells stimulated with TPA for 15 min.
For experiment [4], the target named is Dual specificity protein phosphatase 6 (Homo sapiens) (UniProt Q16828). The experiment is described as above. To be noted: HeLa MKP-3 transfected, phospho-Erk imaging KS statistic; at 10 µM; stronger effect = higher value; cells stimulated with TPA for 15 min.
In experiment [5] the target is Voltage-gated potassium channel subunit beta-2 (Rattus norvegicus) (UniProt P62483). The experiment in a line: KvBeta enzyme negative modulators, primary screen, biochemical, NADPH fluorescence (AID 622;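 active means fluorescence slope higher than the sample average by over 3 SD, cut at about -0.22 in these data, passing the limit was not always enough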;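 further: slope of raw intensity against log time taken from 70 to 1610 s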). Conditions: recombinant KvBeta, 4-cyanobenzaldehyde reduction, at 10 µM, stronger effect = higher value.
Experiment [6] has the same target. The experiment in a line: KvBeta positive modulators, primary screen, biochemical, NADPH fluorescence (AID 623;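 active means NADPH fluorescence slope more negative than the mean of all samples by about 3 SD, 99.7% confidence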;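 further: fluorescence intensity change per second fitted from 20 to 320 s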). Conditions: Recombinant KvBeta, NADPH fluorescence decrease slope, 10 min; at 10 µM; stronger effect = lower value.
Experiment [7] has as its target Alpha-2C adrenergic receptor (Homo sapiens) (UniProt P18825). The experiment in a line: modulators of alpha2C/GIRK thallium flux, primary screen, cell-based, HEK293 alpha2C/GIRK1/2 (AID 624;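 active means fluorescence slope after compound addition differing from the mean of all screened samples at 99.7% confidence, in either direction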;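 further: slope of fluorescence ratio to pre-addition baseline per second over 15 to 24 s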). To be noted: thallium flux BTC fluorescence, at 10 µM, actives lie on both sides.
Experiment [8] in a line: inhibitors of larval lipid processing in zebrafish, primary screen, whole organism, PED6 fluorescence, gall bladder and intestine (AID 686;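 active means a full or partial loss of lipid-probe fluorescence in the fish gall bladder, intestine or both, judged by eye; inactive means no fluorescence loss, or compound toxic to the fish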;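 further: larvae 5 to 7 days old with five fish per well; signal comes from phospholipase A2 cleavage of quenched PED6 carried via bile; overnight exposure to compound and PED6 before scoring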). To be noted: Zebrafish larvae PED6 lipid processing, fluorescence scoring; screened at 20 µM (by protocol). The method in brief:
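Doses: 20 µM single dose. Test system: live zebrafish larvae aged 5-7 days, whole organism. Quantity: five larvae per well. Measured by: By-eye fluorescence microscopy. Reagent: ingested quenched lipid PED6 at 100 nM. Read-out: visual per-well fluorescence inhibition score. Times: overnight exposure of larvae to compound plus PED6.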

Experiment [9] can be described thus: inhibitors of Chlamydomonas gravitaxis, primary screen, whole organism, Chlamydomonas reinhardtii, WT vs cilia-less mutant, absorbance, 96-well (AID 463189;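 active means inhibition at or above 50% relative to wild type and mutant plate controls; inactive means inhibition below 50%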;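 further: 0% = wild type cc124 cells in DMSO and 100% = ciliumless bld1 mutant cells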). To be noted: OD600 absorbance, 2 days, at 10 µM, stronger effect = higher value.
The mark [10] stands for this setting: measured here: cell density z-score.
[11] abbreviates: measured here: nuclear c-Myc green intensity z-score.
The mark [12] stands for this setting: measured here: nuclear pErk red intensity z-score, stronger effect = higher value.

The structures appear in SMILES notation. Calls of active or inactive are those of the source.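 How the source made its calls, unless noted: active means compounds giving at least 50% inhibition in the cell-based MKP-3 phosphatase rescue imaging test; inactive means the rest.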

Sequence of Dual specificity protein phosphatase 6 (Homo sapiens) (Q16828 whole entry, looked up): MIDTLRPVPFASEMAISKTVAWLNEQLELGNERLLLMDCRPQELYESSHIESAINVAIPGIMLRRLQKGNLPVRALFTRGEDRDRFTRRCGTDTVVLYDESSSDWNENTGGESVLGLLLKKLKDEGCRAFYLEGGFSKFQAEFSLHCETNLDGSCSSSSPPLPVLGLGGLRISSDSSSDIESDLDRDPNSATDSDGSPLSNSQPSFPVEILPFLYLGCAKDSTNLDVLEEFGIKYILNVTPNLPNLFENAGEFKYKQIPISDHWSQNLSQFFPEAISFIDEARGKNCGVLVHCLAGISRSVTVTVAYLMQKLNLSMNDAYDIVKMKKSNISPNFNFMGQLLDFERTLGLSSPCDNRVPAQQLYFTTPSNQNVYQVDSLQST
Sequence of Voltage-gated potassium channel subunit beta-2 (Rattus norvegicus) (P62483 whole entry, looked up): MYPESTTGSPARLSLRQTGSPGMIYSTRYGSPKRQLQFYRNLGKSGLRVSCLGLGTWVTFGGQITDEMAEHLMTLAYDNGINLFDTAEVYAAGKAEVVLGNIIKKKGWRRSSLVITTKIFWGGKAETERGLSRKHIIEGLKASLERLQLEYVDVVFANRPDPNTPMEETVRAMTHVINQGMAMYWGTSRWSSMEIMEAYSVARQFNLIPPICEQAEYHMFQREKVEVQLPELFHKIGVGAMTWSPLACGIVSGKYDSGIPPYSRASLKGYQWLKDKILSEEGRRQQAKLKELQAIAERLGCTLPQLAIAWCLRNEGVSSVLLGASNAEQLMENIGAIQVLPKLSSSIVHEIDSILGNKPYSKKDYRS
Sequence of Alpha-2C adrenergic receptor (Homo sapiens) (P18825 whole entry, looked up): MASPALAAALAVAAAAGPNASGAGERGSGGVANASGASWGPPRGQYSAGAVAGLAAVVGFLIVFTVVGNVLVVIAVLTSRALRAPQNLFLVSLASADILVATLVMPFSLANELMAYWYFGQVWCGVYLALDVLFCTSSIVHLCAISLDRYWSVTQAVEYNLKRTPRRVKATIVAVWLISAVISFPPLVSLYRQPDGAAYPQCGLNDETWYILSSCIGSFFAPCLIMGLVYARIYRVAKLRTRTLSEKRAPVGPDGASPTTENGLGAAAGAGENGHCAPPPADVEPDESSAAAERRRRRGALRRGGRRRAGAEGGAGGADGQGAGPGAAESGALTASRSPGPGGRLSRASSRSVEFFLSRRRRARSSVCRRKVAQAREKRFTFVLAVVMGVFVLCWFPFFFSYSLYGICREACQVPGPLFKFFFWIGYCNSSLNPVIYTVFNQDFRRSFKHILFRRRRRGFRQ

As for `O=C(c1coc(=O)c(Br)c1)N1CCCc2ccccc21`, in experiment [1], the cell count turned out to be 384. Further, the inhibition (in general, the change of the read-out against control, counted positive when it falls) is -0.8% (inactive) in [1], -39.7% (inactive) in experiment [2], 3.42% (inactive) in experiment [4] and 36.5% (inactive) in [9]. The nuclei count in [2] is 134%. Moreover, the z-score in experiment [3] (setting [10]) is -0.336; in experiment [3] (setting [11]), -1.15; in experiment [3] (setting [12]), 0.12. Also, the fluorescence slope in [5] was -0.437 (inactive). For the same molecule, the NADPH fluorescence slope in [6] is -8e-05 (inactive). In addition, the slope in experiment [7] was 0.00466 (inactive). The result in experiment [8] was inactive.

On to `CN1C(=O)CC(N2CCN(c3ccc(Cl)c(Cl)c3)CC2)C1=O` (stereo unspecified), for which the cell count in [1] came to 379. Moreover, the inhibition in experiment [1] was -3.9% (inactive); in [2], -80.8% (inactive); in experiment [4], 5.65% (inactive); in experiment [9], 0.241% (inactive). In [2], the nuclei count stood at 94.7%. In addition, the z-score in experiment [3] (setting [10]) was -1.07; in experiment [3] (setting [11]), 0.418; in [3] (setting [12]), -1.7. The fluorescence slope in experiment [5] was -0.541 (inactive). Besides, the NADPH fluorescence slope in experiment [6] is -7.5e-05 (inactive). For the same molecule, in [7], the slope was 0.00484 (inactive). In addition, the molecule was called inactive in [8].

For the molecule `CCCCCSc1nc(O)cc(=O)[nH]1`, the cell count in experiment [1] is 366. Besides, the inhibition is -1.9% (inactive) in experiment [1], -61.7% (inactive) in experiment [2], -0.624% (inactive) in experiment [4] and -10.7% (inactive) in experiment [9]. Besides, the nuclei count in experiment [2] was found to be 116%. For the same molecule, the z-score is -1.75 in experiment [3] (setting [10]), 1.21 in [3] (setting [11]) and 0.475 in experiment [3] (setting [12]). Further, the fluorescence slope in experiment [5] was -0.395 (inactive). Also, the NADPH fluorescence slope in [6] was 1.3e-05 (inactive). In addition, in experiment [7], the slope was 0.00579 (inactive). Further, the outcome in experiment [8] was inactive.

`C=CCc1c(C)c(C#N)c2nc3ccccc3n2c1N1CCN(C)CC1`: the cell count in [1] is 528. The inhibition is -23% (inactive) in experiment [1], -93.7% (inactive) in experiment [2], -15% (inactive) in experiment [4] and 7.97% (inactive) in [9]. Also, the nuclei count in experiment [2] is 150%. Also, the z-score was -0.94 in [3] (setting [10]), -0.784 in experiment [3] (setting [11]) and -1.36 in experiment [3] (setting [12]). In addition, the fluorescence slope in [5] is -0.476 (inactive). The NADPH fluorescence slope in experiment [6] is -2e-05 (inactive). Moreover, the slope in experiment [7] is 0.00524 (inactive). Also, the molecule was called inactive in experiment [8].

For `S=c1[nH]nc(-c2ccccc2)n1Cc1ccccc1`, the cell count in experiment [1] worked out at 506. Further, the inhibition in experiment [1] was 0% (inactive); in [2] it was -83.3% (inactive); in experiment [4], 7.48% (inactive); in experiment [9], -5.83% (inactive). In experiment [2], the nuclei count is 170%. Also, the z-score in experiment [3] (setting [10]) is 0.046; in experiment [3] (setting [11]), 1.63; in experiment [3] (setting [12]), -0.862. In addition, in experiment [5], the fluorescence slope is -0.391 (inactive). The NADPH fluorescence slope in [6] is -9.1e-05 (inactive). Besides, the slope in experiment [7] was 0.00591 (inactive). In addition, in experiment [8], the result was inactive.

With `CC1C[C@@]2(NC(=O)NC2=O)C(C)CN1C` (stereo partly specified), in [1], the cell count turned out to be 510. The inhibition in [1] was -6.8% (inactive); in [2], -91.9% (inactive); in experiment [4] it was -3.98% (inactive); in experiment [9], 6.02% (inactive). This molecule also yielded a nuclei count in [2] of 118%. For the same molecule, the results for the z-score in experiment [3] (setting [10]), in experiment [3] (setting [11]) and in experiment [3] (setting [12]) were 1.06, -0.13 and -0.779, respectively. In experiment [5], the fluorescence slope is -0.499 (inactive). The NADPH fluorescence slope in experiment [6] was -0.000117 (inactive). The slope in [7] is 0.00539 (inactive). Further, in [8], the molecule was called inactive.

`COCCCNC(=O)C(C#N)c1nc2ccccc2nc1N1CCCC1` (stereo unspecified): the cell count in [1] stood at 459. Further, the inhibition is 12.6% (inactive) in experiment [1], -130% (inactive) in experiment [2], 7.83% (inactive) in experiment [4] and -2.67% (inactive) in [9]. Also, the nuclei count in experiment [2] worked out at 156%. Also, the results for the z-score in [3] (setting [10]), in experiment [3] (setting [11]) and in experiment [3] (setting [12]) were 1.4, 0.549 and -0.292, respectively. Moreover, in [5], the fluorescence slope is -0.000219 (active). For the same molecule, the NADPH fluorescence slope in experiment [6] is 0 (inactive). The slope in experiment [7] is 0.0065 (inactive). The outcome in experiment [8] was inactive.

(Values after PubChem BioAssay.)
